For test [1], the system named is MCF7. In words: Antiproliferative activity against human MCF7 cells expressing ER. The format is functional, cell-based. The gist of the method:
(§1)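 Growth inhibition was measured in the listed cell lines. IC50 is the compound concentration that inhibits cellular growth by 50%. Values are mean ± standard error from at least two separate experiments, each run in triplicate.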

Test [2] relates to SK-BR-3. Description: Antiproliferative activity against human ER deficient SKBR3 cells over expressing HER2. The test is classed as functional, cell-based. In a few lines: as §1
The target of test [3] is MCF-7 and SKBr-3 cells (Homo sapiens). In words: Antiproliferative activity against human MCF7 and SKBr3 cells.
The target of test [4] is T1, Heat shock protein HSP90 (Homo sapiens) (UniProt P07900+P08238). Description: Inhibition of Hsp90 in human MCF7 cells assessed as Her2 degradation by Western blot analysis. The format is cell-based.
Test [5] has as its target T1, Heat shock protein HSP90 (Homo sapiens). Description: Inhibition of Hsp90 in human MCF7 cells assessed as c-Raf degradation by Western blot analysis. The test is classed as cell-based. A general note: Immunoblotting shows a protein as a band on a membrane.

Each structure is given as a SMILES string. Values joined by “and” are separate entries in the source; they are usually repeats but may differ in a detail not shown here. Equal values may be shown once. Active and inactive are the calls of the source. No cut-off for these calls is given here.

For `Cc1c(O)ccc2cc(-n3cc(-c4ccccc4)nn3)c(=O)oc12`, the 50% inhibitory concentration (IC50) in test [1] worked out at 25.2 µM; in test [2] it was 39 µM.

Take `COc1ccc(-c2cn(-c3cc4ccc(OC(C)=O)c(C)c4oc3=O)nn2)cc1`: the 50% inhibitory concentration (IC50) in test [1] and in test [2] was more than 100 µM in each case.

On to `Cc1c(O)ccc2cc(-n3cc(-c4cc5ccccc5[nH]4)nn3)c(=O)oc12`, for which the half-inhibitory concentration (IC50) in test [1] came out at 38.3 µM; in test [2], 42.5 µM.

Take `CO[C@@H]1[C@@H](OC(N)=O)[C@@H](O)[C@H](Oc2ccc3c(O)c(NC(=O)c4ccc(O)c(CC=C(C)C)c4)c(=O)oc3c2C)OC1(C)C` [NOVOBIOCIN]: the results for the concentration for half-maximal inhibition (IC50) in test [1] and in test [2] were 481 µM and 475 µM, respectively.

For the compound `CC(=O)Oc1ccc2cc(-n3cc(-c4ccc(F)cc4F)nn3)c(=O)oc2c1C`, the IC50 in test [1] and in test [2] was more than 100 µM each time.

For `Cc1c(O)ccc2cc(-n3cc(-c4ccc(F)cc4F)nn3)c(=O)oc12`, the half-inhibitory concentration (IC50) in test [1] is 33.5 µM; in test [2], 34.2 µM.

On to `CC(=O)Oc1ccc2cc(-n3cc(-c4ccccc4)nn3)c(=O)oc2c1C`, for which the IC50 in test [1] stood at 40.8 µM; in test [2] it was 76.4 µM.

`COc1cccc(-c2cc(-c3cn(-c4cc5ccc(O[C@@H]6OC(C)(C)[C@H](OC)[C@@H](O)[C@H]6O)c(C)c5oc4=O)nn3)ccc2OC)c1`: the half-inhibitory concentration (IC50) was determined as 13.2 µM in test [1] and 21.2 µM in test [2].

Take `CO[C@@H]1[C@@H](O)[C@@H](O)[C@H](Oc2ccc3cc(-n4cc(-c5ccccc5)nn4)c(=O)oc3c2C)OC1(C)C`: the IC50 was 64.4 µM in test [1] and more than 100 µM in test [2].

As to `CO[C@@H]1[C@@H](O)[C@@H](C)[C@H](Oc2ccc3cc(NC(=O)c4c[nH]c5ccccc45)c(=O)oc3c2C)OC1(C)C`, the concentration for half-maximal inhibition (IC50) in test [3] is 5.3 µM and 12.2 µM.

As to `CC(=O)Oc1ccc2cc(-n3cc(/C=C/c4ccccc4)nn3)c(=O)oc2c1C`, the IC50 is 28.5 µM in test [1] and 65.1 µM in test [2].

Regarding `CO[C@@H]1[C@@H](O)[C@@H](O)[C@H](Oc2ccc3cc(-n4cc(-c5c[nH]c6ccccc56)nn4)c(=O)oc3c2C)OC1(C)C`, the 50% inhibitory concentration (IC50) in test [1] is 18.3 µM; in test [2], 8.17 µM.

Regarding `COc1cccc(-c2cc(-c3cn(-c4cc5ccc(O)c(C)c5oc4=O)nn3)ccc2OC)c1`, the 50% inhibitory concentration (IC50) in test [1] is 28 µM; in test [2], 44.9 µM.

As for `Cc1ccc(-c2cn(-c3cc4ccc(O)c(C)c4oc3=O)nn2)cc1`, the half-maximal inhibitory concentration (IC50) is 23.2 µM in test [1] and more than 100 µM in test [2].

On to `Cc1c(O)ccc2cc(-n3cc(-c4ccc(N(C)C)cc4)nn3)c(=O)oc12`, for which the half-inhibitory concentration (IC50) in test [1] and in test [2] was more than 100 µM each time.

`COc1ccc(-c2cn(-c3cc4ccc(O)c(C)c4oc3=O)nn2)cc1`: the concentration for half-maximal inhibition (IC50) in test [1] and in test [2] was more than 100 µM in each case.

With `COc1cccc(-c2cc(-c3cn(-c4cc5ccc(OC(C)=O)c(C)c5oc4=O)nn3)ccc2OC)c1`, the IC50 came out at 42.4 µM in test [1] and 50.8 µM in test [2].

With `Cc1c(O)ccc2cc(-n3cc(/C=C/c4ccccc4)nn3)c(=O)oc12`, the figures for the IC50 in test [1] and in test [2] were 33.7 µM and 33.9 µM, respectively.

Turning to `CC(=O)Oc1ccc2cc(-n3cc(-c4ccc(N(C)C)cc4)nn3)c(=O)oc2c1C`, in test [4], the inhibition entry is “inactive”. The IC50 in test [1] and in test [2] was more than 100 µM throughout.

Turning to `CC(=O)Oc1ccc2cc(-n3cc(-c4ccc(C)cc4)nn3)c(=O)oc2c1C`, the IC50 in test [1] is more than 100 µM; in test [2], 90.8 µM.

As for `CC(=O)Oc1ccc2cc(-n3cc(-c4cc5ccccc5[nH]4)nn3)c(=O)oc2c1C`, the results for the IC50 in test [1] and in test [2] were 76.1 µM and 50.4 µM, respectively.

For the compound `CC(=O)Oc1ccc2cc(-n3cc(-c4c[nH]c5ccccc45)nn3)c(=O)oc2c1C`, the inhibition result in test [4] and in test [5] was “Dose-dependent effect” throughout. Besides, the half-inhibitory concentration (IC50) in test [1] is 7.45 µM; in test [2] it was 6.52 µM.

As a reminder, the IC50 is the midpoint of a concentration-inhibition curve. Read a high IC50 as a need for much substance.

The record behind these values is ChEMBL document CHEMBL1177761, “Click chemistry to probe Hsp90: Synthesis and evaluation of a series of triazole-containing novobiocin analogues” (Bioorg Med Chem Lett, 2010).
